According to ChEMBL document CHEMBL1828601, “Small molecule peptidomimetic inhibitors of importin α/β mediated nuclear transport” (Bioorg Med Chem, 2010):
Activity calls are given as the source filed them. The rule behind the calls is not given here.

Assays:
FGM [1] = test: Selectivity ratio of IC50 for importin alpha/beta-mediated nuclear transportation of Alexa555-BSA-NLS to IC50 for importin alpha/beta-mediated nuclear transportation of Alexa555-GST-M9 in human FGM cell nucleus; format: cell-based
FGM [2] = test: Inhibition of importin alpha/beta-mediated nuclear transportation of Alexa555-BSA-NLS in human FGM cell nucleus at 500 uM after 30 mins by fluorescence microscopy; format: cell-based
[3] = Inhibition of importin-beta binding to immobilized GST-FG domain of Nup153 at 50 uM by surface plasmon resonance assay
[4] = Inhibition of importin alpha/beta-mediated nuclear transportation of Alexa555-BSA-NLS in human FGM cell nucleus after 30 mins by fluorescence microscopy; format: cell-based
[5] = Inhibition of importin-beta binding to immobilized GST-IBB domain of importin alpha at 50 uM by surface plasmon resonance assay
[6] = Inhibition of importin-beta binding to immobilized GST-RanQLGTP at 50 uM by surface plasmon resonance assay
FGM [7] = test: Inhibition of importin alpha/beta-mediated nuclear transportation of Alexa555-GST-M9 in human FGM cell nucleus at 500 uM after 30 mins by fluorescence microscopy; format: cell-based
Method in brief: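 Transportin-dependent import measured the same way in permeabilized FGM cells, with 0.5 μM Alexa555-GST-M9 cargo in place of BSA-NLS. Conditions: 3 mg/ml HeLa cytosol, ATP-regenerating system, 0.2 mM GTP, 1% DMSO, 30 min at 30°C. Positive control was 1 mg/ml WGA. Nuclear cargo fluorescence quantified per nucleus by automated imaging.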

**Q.** With `CC[C@H](C)[C@H](N)C(=O)Nc1ccc(C(=O)N[C@@H](CCc2ccccc2)C(=O)O)cc1OCc1ccccc1` as the compound, how does the Ratio IC50 (FGM [1]) read?
**A.** Its Ratio IC50 is > 15.

**Q.** And the inhibition (FGM [2])?
**A.** The inhibition was “Active”.

**Q.** What about the Kd [3] of the same compound?
**A.** The Kd was 16 nM.

**Q.** And the IC50 [4]?
**A.** The IC50 was 106000 nM.

**Q.** What about the Kd [5] of the same compound?
**A.** Its Kd is 42 nM.

**Q.** And the Kd [6]?
**A.** Its Kd is 61 nM.

**Q.** What does the source list for `NCCCCNC(=O)[C@@H]1CN(C(=O)[C@@H](N)CCc2ccccc2)C[C@H]1C(=O)NCCc1ccc2ccccc2c1`?
**A.** inhibition (FGM [2]): inactive; inhibition (FGM [7]): inactive

**Q.** Which results are given for `CC[C@H](C)[C@H](NC(=O)c1ccc(NC(=O)CN)c(OCc2c[nH]cn2)c1)C(=O)O`?
**A.** inhibition (FGM [2]): inactive; inhibition (FGM [7]): inactive

**Q.** Which inhibition (FGM [2]) does the source give for `NCC(=O)Nc1ccc(C(=O)N[C@@H](CCc2ccccc2)C(=O)O)cc1OCc1ccc(Cl)cc1` here?
**A.** Its inhibition is “inactive”.

**Q.** And the inhibition (FGM [7])?
**A.** The inhibition was “inactive”.

**Q.** Which inhibition (FGM [2]) does the source give for `CC(C)C[C@H](N)C(=O)Nc1ccc(C(=O)N[C@@H](CCc2ccccc2)C(=O)O)cc1OCc1ccc(Cl)cc1` here?
**A.** Its inhibition is “Active”.

**Q.** And the inhibition (FGM [7])?
**A.** Its inhibition is “Active”.

**Q.** For `NCCCCNC(=O)[C@@H]1CN(C(=O)[C@@H](N)CC(N)=O)C[C@H]1C(=O)NCCc1ccc2ccccc2c1`, which inhibition (FGM [2]) is on record?
**A.** The inhibition was “inactive”.

**Q.** And the inhibition (FGM [7])?
**A.** Its inhibition is “inactive”.

**Q.** Which inhibition (FGM [2]) does the source give for `CC[C@@H](C)[C@H](N)C(=O)Nc1ccc(C(=O)N[C@H](C(=O)O)[C@@H](C)CC)cc1OCc1c[nH]cn1` here?
**A.** The inhibition was “inactive”.

**Q.** What about the inhibition (FGM [7]) of the same compound?
**A.** Its inhibition is “inactive”.

**Q.** For `N[C@@H](Cc1ccc(O)cc1)C(=O)Nc1ccc(C(=O)N[C@@H](CCc2ccccc2)C(=O)O)cc1OCc1ccc(Cl)cc1`, which inhibition (FGM [2]) is on record?
**A.** Its inhibition is “Active”.

**Q.** What about the inhibition (FGM [7]) of the same compound?
**A.** Its inhibition is “Active”.

**Q.** With `N[C@@H](Cc1ccc(Cl)cc1)C(=O)N1C[C@@H](C(=O)NCCc2c[nH]cn2)[C@H](C(=O)NCCc2c[nH]c3ccccc23)C1` as the compound, how does the inhibition (FGM [2]) read?
**A.** The inhibition was “Active”.

**Q.** And the inhibition (FGM [7])?
**A.** Its inhibition is “Active”.

**Q.** What does the source list for `N[C@@H](CCc1ccccc1)C(=O)N1C[C@@H](C(=O)NCCc2c[nH]cn2)[C@H](C(=O)NCCc2c[nH]c3ccccc23)C1`?
**A.** inhibition (FGM [2]): Active; inhibition (FGM [7]): Active

**Q.** Which inhibition (FGM [2]) does the source give for `CC[C@H](C)[C@H](NC(=O)c1ccc(NC(=O)[C@@H](N)Cc2ccc3ccccc3c2)c(OCc2c[nH]cn2)c1)C(=O)O` here?
**A.** Its inhibition is “Active”.

**Q.** And the inhibition (FGM [7])?
**A.** The inhibition was “Active”.

**Q.** Which results are given for `CC[C@H](C)[C@H](NC(=O)c1ccc(NC(=O)[C@@H](N)Cc2c[nH]c3ccccc23)c(OCc2c[nH]cn2)c1)C(=O)O`?
**A.** inhibition (FGM [2]): inactive; inhibition (FGM [7]): inactive

**Q.** For `CC(C)C[C@H](N)C(=O)N1C[C@@H](C(=O)NCCCCN)[C@H](C(=O)NCCc2ccc3ccccc3c2)C1`, which inhibition (FGM [2]) is on record?
**A.** The inhibition was “inactive”.

**Q.** What about the inhibition (FGM [7]) of the same compound?
**A.** The inhibition was “inactive”.

**Q.** Which inhibition (FGM [2]) does the source give for `CC[C@H](C)[C@H](N)C(=O)N1C[C@@H](C(=O)NCCc2c[nH]cn2)[C@H](C(=O)NCCc2c[nH]c3ccccc23)C1` here?
**A.** The inhibition was “Active”.

**Q.** What about the inhibition (FGM [7]) of the same compound?
**A.** Its inhibition is “Active”.

**Q.** Which results are given for `CC[C@@H](C)[C@H](NC(=O)c1ccc(NC(=O)[C@@H](N)CCCCN)c(OCc2c[nH]cn2)c1)C(=O)O`?
**A.** inhibition (FGM [2]): inactive; inhibition (FGM [7]): inactive

**Q.** Which results are given for `N[C@@H](CCc1ccc(Cl)cc1)C(=O)N1C[C@@H](C(=O)NCCc2c[nH]cn2)[C@H](C(=O)NCCc2c[nH]c3ccccc23)C1`?
**A.** inhibition (FGM [2]): inactive; inhibition (FGM [7]): inactive

**Q.** Which results are given for `CC[C@H](N)C(=O)Nc1ccc(C(=O)N[C@@H](CCc2ccccc2)C(=O)O)cc1OCc1ccc(Cl)cc1`?
**A.** inhibition (FGM [2]): Active; inhibition (FGM [7]): Active

**Q.** Which inhibition (FGM [2]) does the source give for `NCCCCNC(=O)[C@@H]1CN(C(=O)[C@@H](N)Cc2ccccc2)C[C@H]1C(=O)NCCc1ccc2ccccc2c1` here?
**A.** The inhibition was “inactive”.

**Q.** And the inhibition (FGM [7])?
**A.** Its inhibition is “inactive”.

**Q.** What does the source list for `N[C@@H](Cc1ccccc1)C(=O)Nc1ccc(C(=O)N[C@@H](CCc2ccccc2)C(=O)O)cc1OCc1ccc(Cl)cc1`?
**A.** inhibition (FGM [2]): Active; inhibition (FGM [7]): Active

**Q.** Which results are given for `NC(=O)C[C@H](N)C(=O)Nc1ccc(C(=O)N[C@@H](CCc2ccccc2)C(=O)O)cc1OCc1ccc(Cl)cc1`?
**A.** inhibition (FGM [2]): Active; inhibition (FGM [7]): Active

**Q.** Which results are given for `NCCCCNC(=O)[C@@H]1CN(C(=O)[C@@H](N)Cc2ccc(O)cc2)C[C@H]1C(=O)NCCc1ccc2ccccc2c1`?
**A.** inhibition (FGM [2]): inactive; inhibition (FGM [7]): inactive

**Q.** For `CC[C@H](C)[C@H](NC(=O)c1ccc(NC(=O)[C@H](C)N)c(OCc2c[nH]cn2)c1)C(=O)O`, which inhibition (FGM [2]) is on record?
**A.** Its inhibition is “inactive”.

**Q.** And the inhibition (FGM [7])?
**A.** The inhibition was “inactive”.

**Q.** What does the source list for `NCCCC[C@H](N)C(=O)Nc1ccc(C(=O)N[C@@H](CCc2ccccc2)C(=O)O)cc1OCc1ccc(Cl)cc1`?
**A.** inhibition (FGM [2]): inactive; inhibition (FGM [7]): inactive

**Q.** Which inhibition (FGM [2]) does the source give for `CC[C@H](C)[C@H](NC(=O)c1ccc(NC(=O)[C@@H](N)CC(N)=O)c(OCc2c[nH]cn2)c1)C(=O)O` here?
**A.** Its inhibition is “inactive”.

**Q.** And the inhibition (FGM [7])?
**A.** The inhibition was “inactive”.

**Q.** Which results are given for `N[C@@H](Cc1cnc[nH]1)C(=O)N1C[C@@H](C(=O)NCCc2c[nH]cn2)[C@H](C(=O)NCCc2c[nH]c3ccccc23)C1`?
**A.** inhibition (FGM [2]): inactive; inhibition (FGM [7]): inactive

**Q.** Which inhibition (FGM [2]) does the source give for `N[C@@H](CO)C(=O)N1C[C@@H](C(=O)NCCc2c[nH]cn2)[C@H](C(=O)NCCc2c[nH]c3ccccc23)C1` here?
**A.** Its inhibition is “inactive”.

**Q.** What about the inhibition (FGM [7]) of the same compound?
**A.** Its inhibition is “inactive”.

**Q.** For `CSCC[C@H](N)C(=O)N1C[C@@H](C(=O)NCCc2c[nH]cn2)[C@H](C(=O)NCCc2c[nH]c3ccccc23)C1`, which inhibition (FGM [2]) is on record?
**A.** Its inhibition is “inactive”.

**Q.** And the inhibition (FGM [7])?
**A.** Its inhibition is “inactive”.

**Q.** What does the source list for `CC[C@@H](C)[C@H](NC(=O)c1ccc(NC(=O)[C@@H](N)Cc2c[nH]cn2)c(OCc2c[nH]cn2)c1)C(=O)O`?
**A.** inhibition (FGM [2]): Active; inhibition (FGM [7]): Active

**Q.** What does the source list for `NCCCCNC(=O)[C@@H]1CN(C(=O)[C@@H](N)CC(=O)O)C[C@H]1C(=O)NCCc1ccc2ccccc2c1`?
**A.** inhibition (FGM [2]): inactive; inhibition (FGM [7]): inactive

**Q.** Which inhibition (FGM [2]) does the source give for `CC[C@H](C)[C@H](NC(=O)c1ccc(NC(=O)[C@@H](N)CCSC)c(OCc2c[nH]cn2)c1)C(=O)O` here?
**A.** The inhibition was “inactive”.

**Q.** What about the inhibition (FGM [7]) of the same compound?
**A.** Its inhibition is “inactive”.

**Q.** For `CSCC[C@H](N)C(=O)N1C[C@@H](C(=O)NCCCCN)[C@H](C(=O)NCCc2ccc3ccccc3c2)C1`, which inhibition (FGM [2]) is on record?
**A.** The inhibition was “inactive”.

**Q.** What about the inhibition (FGM [7]) of the same compound?
**A.** Its inhibition is “inactive”.

**Q.** Which inhibition (FGM [2]) does the source give for `C[C@H](N)C(=O)N1C[C@@H](C(=O)NCCc2c[nH]cn2)[C@H](C(=O)NCCc2c[nH]c3ccccc23)C1` here?
**A.** Its inhibition is “inactive”.

**Q.** What about the inhibition (FGM [7]) of the same compound?
**A.** Its inhibition is “inactive”.

**Q.** Which inhibition (FGM [2]) does the source give for `CC[C@H](C)[C@H](NC(=O)c1ccc(NC(=O)[C@@H](N)Cc2ccc(OC)cc2)c(OCc2c[nH]cn2)c1)C(=O)O` here?
**A.** The inhibition was “inactive”.

**Q.** And the inhibition (FGM [7])?
**A.** The inhibition was “inactive”.

**Q.** Which inhibition (FGM [2]) does the source give for `N[C@@H](CCc1ccccc1)C(=O)Nc1ccc(C(=O)N[C@@H](CCc2ccccc2)C(=O)O)cc1OCc1ccc(Cl)cc1` here?
**A.** The inhibition was “Active”.

**Q.** What about the inhibition (FGM [7]) of the same compound?
**A.** The inhibition was “Active”.

**Q.** Which inhibition (FGM [2]) does the source give for `CC[C@@H](C)[C@H](NC(=O)c1ccc(NC(=O)[C@@H](N)CC(=O)O)c(OCc2c[nH]cn2)c1)C(=O)O` here?
**A.** The inhibition was “inactive”.

**Q.** And the inhibition (FGM [7])?
**A.** Its inhibition is “inactive”.

**Q.** For `CC[C@H](C)[C@H](NC(=O)c1ccc(NC(=O)[C@@H](N)Cc2ccccc2)c(OCc2c[nH]cn2)c1)C(=O)O`, which inhibition (FGM [2]) is on record?
**A.** The inhibition was “inactive”.

**Q.** And the inhibition (FGM [7])?
**A.** Its inhibition is “inactive”.
